Assay results pooled from the literature.
Lines come from different studies, so protocols differ.
Target: Serine/threonine-protein kinase TAO3 (TAOK3, Homo sapiens, UniProt Q9H2K8)
One construct used (Q9H2K8 1-898): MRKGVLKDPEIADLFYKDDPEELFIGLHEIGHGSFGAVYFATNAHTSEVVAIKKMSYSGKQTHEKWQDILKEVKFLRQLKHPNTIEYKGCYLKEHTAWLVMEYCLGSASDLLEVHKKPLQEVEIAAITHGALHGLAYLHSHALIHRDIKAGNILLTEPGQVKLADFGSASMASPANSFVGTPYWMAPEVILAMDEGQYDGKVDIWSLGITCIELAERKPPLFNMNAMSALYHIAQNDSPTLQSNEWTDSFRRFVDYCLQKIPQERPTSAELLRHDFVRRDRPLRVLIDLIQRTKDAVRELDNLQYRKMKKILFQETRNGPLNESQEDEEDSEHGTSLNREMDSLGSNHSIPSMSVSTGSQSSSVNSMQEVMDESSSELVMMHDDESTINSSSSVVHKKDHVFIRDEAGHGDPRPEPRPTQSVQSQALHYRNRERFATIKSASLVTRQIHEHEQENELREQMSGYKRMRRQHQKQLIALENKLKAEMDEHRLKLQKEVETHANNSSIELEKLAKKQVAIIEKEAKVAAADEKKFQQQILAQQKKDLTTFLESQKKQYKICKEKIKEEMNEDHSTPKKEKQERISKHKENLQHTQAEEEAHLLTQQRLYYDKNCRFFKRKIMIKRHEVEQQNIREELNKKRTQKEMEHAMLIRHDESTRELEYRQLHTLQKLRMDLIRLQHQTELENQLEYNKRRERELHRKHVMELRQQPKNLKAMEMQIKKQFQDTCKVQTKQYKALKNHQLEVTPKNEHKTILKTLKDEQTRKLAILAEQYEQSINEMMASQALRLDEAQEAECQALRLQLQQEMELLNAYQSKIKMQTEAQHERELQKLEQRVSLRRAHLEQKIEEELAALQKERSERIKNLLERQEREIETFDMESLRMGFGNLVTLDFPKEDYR

`CC(C)(O)[C@H]1CC[C@H](Nc2ccc3ncc(-c4cccc(C(F)(F)F)c4)n3n2)CC1` has a remaining activity of 75.1% (enzyme activity; inhibitor; 1 µM).
For `O=C(Nc1ccc(Oc2ccc(F)cc2)cc1)N1CCc2ncccc2[C@H]1c1ccc(F)cc1`, the remaining binding was 92% (cell-free assay; competition with immobilised ligand; 1 µM).
With `CC(C)(C)c1nc(-c2cccc(NS(=O)(=O)c3c(F)cccc3F)c2F)c(-c2ccnc(N)n2)s1` the remaining activity was 91% (enzyme activity; inhibitor; radiometric; 1 µM).
`CN1CC(Oc2cnc(C#N)cc2-c2ccn3nc(NC(=O)C4CC4)cc3c2)C1` gave an inhibition of -4% (enzyme activity; inhibitor; 1 µM).
`CS(=O)(=O)CCNCc1ccc(-c2ccc3ncnc(Nc4ccc(OCc5cccc(F)c5)c(Cl)c4)c3c2)o1` gave a remaining signal of 101% (cell-free assay; 0.5 µM).
With `CC(=O)N1CCC(c2ccc(C(=O)NC3=NCCN3)cc2C(F)(F)F)CC1` the remaining binding was 87% (cell-free assay; competition with immobilised ligand; 1 µM).
For `COc1cc(-c2cc(-c3ccc(N4CCNCC4)cc3)cnc2C)cc(OC)c1OC`, the inhibition was 3% (enzyme activity; inhibitor; 1 µM).
With `CCN(CC)CCNC(=O)c1c(C)[nH]c(/C=C2\C(=O)Nc3ccc(F)cc32)c1C` the remaining signal was 82.9% (cell-free assay; 0.5 µM).
With `O=C(O)c1cc(-c2ccc(C3CCNCC3)cc2)c2ccc(-c3ccc(C(F)(F)F)cc3)cc2c1` the remaining binding was 100% (cell-free assay; competition with immobilised ligand; 1 µM).
For `O=[N+]([O-])c1cccc2[nH]c(CNc3nc(N4CCOCC4)nc4c3ncn4-c3ccsc3)nc12`, the binding vs control was 85% (binding; competition with immobilised ligand; 10 µM).
`O=C(O)[C@@H]1[C@@H](Cn2nnc3ccccc3c2=O)CC[C@H]1C(=O)c1ccc(OCCC2CCOCC2)cc1` has a remaining binding of 100% (cell-free assay; competition with immobilised ligand; 1 µM).
`CCN(CC)c1ccc(C2=NNC(=O)CC2C)cc1[N+](=O)[O-]` (centres unmarked) has a remaining activity of 95% (enzyme activity; inhibitor; 10 µM).
`Cc1nc(C2CCN(C(=O)c3ccc(OC(F)(F)F)cc3N)CC2)c2ncc(N3CCN(C)CC3)cc2n1` gave a remaining binding of 100% (cell-free assay; competition with immobilised ligand; 1 µM).
For `Cc1cc(NC(=O)c2cccc3cc(-c4cccc5[nH]nc(N)c45)ccc23)ccc1F`, the activity vs control was 96% (enzyme activity; inhibitor; 0.1 µM).
`COc1cc(Nc2c(C#N)cnc3cc(OCCCN4CCN(C)CC4)c(OC)cc23)c(Cl)cc1Cl` gave a remaining signal of 71.3% (cell-free assay; 0.5 µM).
The remaining binding of `COc1ccc2c(c1)O[C@@H](c1ccc(OC)c(OC)c1)C[C@H]2NC(=O)C1(c2ccc3c(c2)OC(F)(F)O3)CC1` is reported as 91% (cell-free assay; competition with immobilised ligand; 1 µM).
`COc1cc2c(Nc3ccc(Br)cc3F)ncnc2cc1OCC1CCN(C)CC1` gave a remaining signal of 98.4% (cell-free assay; 0.5 µM).
With `CCOc1cc(-c2nncn2C)ccc1Nc1ncc2cc(C)nc(NCC(C)(C)C)c2n1` the inhibition was ≤ 15% (cell-free assay; TR-FRET; 1 µM).
With `Cc1sc(C(=O)NC2COC2)cc1-n1cc(NC(=O)Nc2c(F)cccc2Cl)cn1` the remaining activity was 98% (enzyme activity; inhibitor; 10 µM).
For `N#CCCc1ccc2c(c1)-c1[nH]c3ccc([N+](=O)[O-])cc3c1CC(=O)N2`, the remaining signal was 66% (cell-free assay; 0.5 µM).
The remaining signal of `Cc1ccc(NC(=O)c2ccc(C)c(C(F)(F)F)c2)cc1C#Cc1nn(C2CCC(O)CC2)c2ncnc(N)c12` (centres unmarked) is reported as 2% (cell-free assay; 10 µM).
`Cc1ccc(Nc2nccc(N(C)c3ccc4c(C)n(C)nc4c3)n2)cc1S(N)(=O)=O` gave an inhibition of 96% (enzyme activity; inhibitor; 10 µM).
`Cc1ccc(C(=O)Nc2ccc(CN3CCN(C)CC3)c(C(F)(F)F)c2)cc1C#Cc1cnc2cccnn12` has a remaining activity of 28% (enzyme activity; inhibitor; 23.5 nM).
